Results from ChEMBL document CHEMBL1133541, “Conformationally constrained butyrophenones with affinity for dopamine (D(1), D(2), D(4)) and serotonin (5-HT(2A), 5-HT(2B), 5-HT(2C)) receptors: synthesis of aminomethylbenzo[b]furanones and their evaluation as antipsychotics” (J Med Chem, 2000).

Key:
[1] = In vitro affinity against Dopamine receptor D4; design: species or system Bos taurus
[2] = molecular target: T1, 5-hydroxytryptamine receptor 2A (Rattus norvegicus, UniProt P14842); assay: In vitro affinity against serotonin 5-hydroxytryptamine 2A receptor
T1 sequence (P14842 whole entry): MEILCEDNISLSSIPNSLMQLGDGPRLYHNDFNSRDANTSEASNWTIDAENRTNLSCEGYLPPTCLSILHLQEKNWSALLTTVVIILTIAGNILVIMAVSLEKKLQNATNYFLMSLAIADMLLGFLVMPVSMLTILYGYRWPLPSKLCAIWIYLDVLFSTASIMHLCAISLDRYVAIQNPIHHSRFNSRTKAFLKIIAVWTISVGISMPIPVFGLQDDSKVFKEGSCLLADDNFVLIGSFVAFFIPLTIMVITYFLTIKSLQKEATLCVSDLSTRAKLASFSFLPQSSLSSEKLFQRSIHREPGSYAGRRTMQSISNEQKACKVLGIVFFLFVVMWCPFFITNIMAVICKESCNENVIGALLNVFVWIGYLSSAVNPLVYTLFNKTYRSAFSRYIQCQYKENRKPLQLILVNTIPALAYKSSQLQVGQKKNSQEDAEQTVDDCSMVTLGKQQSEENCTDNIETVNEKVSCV

[3] = molecular target: T2, 5-hydroxytryptamine receptor 2B (Rattus norvegicus, UniProt P30994); assay: Compound was evaluated for antagonism against serotonin (5-hydroxytryptamine 2B receptor ) receptor; assay type: functional; conditions: read-out: pA2 (converted)
T2 sequence (P30994 whole entry): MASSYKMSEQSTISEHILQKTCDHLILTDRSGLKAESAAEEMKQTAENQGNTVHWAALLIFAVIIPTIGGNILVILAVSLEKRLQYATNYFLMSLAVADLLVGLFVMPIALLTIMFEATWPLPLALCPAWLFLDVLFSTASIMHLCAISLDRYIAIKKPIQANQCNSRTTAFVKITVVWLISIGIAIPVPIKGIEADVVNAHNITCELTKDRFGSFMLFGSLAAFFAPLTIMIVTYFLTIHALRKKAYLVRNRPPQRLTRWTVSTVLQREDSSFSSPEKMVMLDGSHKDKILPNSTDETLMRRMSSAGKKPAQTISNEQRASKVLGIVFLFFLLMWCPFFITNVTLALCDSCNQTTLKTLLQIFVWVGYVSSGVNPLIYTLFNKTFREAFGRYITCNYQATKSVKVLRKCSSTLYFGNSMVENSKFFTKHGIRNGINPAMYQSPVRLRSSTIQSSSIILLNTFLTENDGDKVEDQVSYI
Summary of the method: (§1)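 Rat stomach fundus strips in modified Krebs solution, 37 °C, carbogen-aerated organ baths; serotonin cumulative concentration-response curves (0.01 nM-10 µM), runs alternating with and without antagonist, 60 min rest between. Antagonism expressed as pA2 (-log antagonist concentration maintaining response when agonist doubled); 3-4 replicate experiments.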

[4] = molecular target: T3, 5-hydroxytryptamine receptor 2C (Homo sapiens) (UniProt P28335); conditions: Bos taurus; 10e-6 M
T3 sequence (whole entry): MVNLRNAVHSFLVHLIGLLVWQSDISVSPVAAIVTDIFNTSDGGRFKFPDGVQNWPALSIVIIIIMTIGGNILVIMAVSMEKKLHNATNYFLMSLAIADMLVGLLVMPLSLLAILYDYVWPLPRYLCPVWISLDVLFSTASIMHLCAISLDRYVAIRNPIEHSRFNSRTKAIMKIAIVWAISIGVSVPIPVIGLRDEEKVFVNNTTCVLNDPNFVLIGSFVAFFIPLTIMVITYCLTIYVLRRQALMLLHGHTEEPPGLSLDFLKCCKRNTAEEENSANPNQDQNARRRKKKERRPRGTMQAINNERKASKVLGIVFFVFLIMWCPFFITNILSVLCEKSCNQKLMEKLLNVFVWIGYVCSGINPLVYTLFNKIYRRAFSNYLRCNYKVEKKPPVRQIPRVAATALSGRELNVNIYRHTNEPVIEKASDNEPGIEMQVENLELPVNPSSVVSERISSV

Mus musculus [5] = assay: Antipsychotic activity was determined in mice or rat within 20-30 min of administration
Mus musculus [6] = assay: Effective dose administered in apomorphine induced climbing test in mice (in vivo); Value ranges from 0.8-1.44; assay type: functional
[7] = molecular target: T1, 5-hydroxytryptamine receptor 2A; assay: In vitro affinity against serotonin ( 5-hydroxytryptamine 2A receptor ) receptor
Summary of the method: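 Rat frontal cortex membranes (male Sprague-Dawley), preincubated 37 °C 15 min to remove endogenous 5-HT, in Tris-HCl pH 8.07 with 4 mM CaCl2 and 0.1% ascorbic acid. [3H]ketanserin competition in triplicate, 1 µM methysergide masking as required, 30 min at 37 °C; filtration on PEI-soaked GF/C, scintillation counting; two replicate experiments.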

Mus musculus [8] = assay: Effective dose administered in catalepsy test in mice (in vivo); assay type: functional
Summary of the method: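 Mice (n = 6-12) tested 30 min after dosing: forepaws on one horizontal wire, hindpaws on another 6 cm away and 2 cm lower. Posture held over 30 s counted as catalepsy; ED50 by Litchfield-Wilcoxon method.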

D(1A) dopamine receptor = D(1A) dopamine receptor (Rattus norvegicus, UniProt P18901); assay: In vitro affinity against Dopamine receptor D1
Chain of D(1A) dopamine receptor (P18901 whole entry): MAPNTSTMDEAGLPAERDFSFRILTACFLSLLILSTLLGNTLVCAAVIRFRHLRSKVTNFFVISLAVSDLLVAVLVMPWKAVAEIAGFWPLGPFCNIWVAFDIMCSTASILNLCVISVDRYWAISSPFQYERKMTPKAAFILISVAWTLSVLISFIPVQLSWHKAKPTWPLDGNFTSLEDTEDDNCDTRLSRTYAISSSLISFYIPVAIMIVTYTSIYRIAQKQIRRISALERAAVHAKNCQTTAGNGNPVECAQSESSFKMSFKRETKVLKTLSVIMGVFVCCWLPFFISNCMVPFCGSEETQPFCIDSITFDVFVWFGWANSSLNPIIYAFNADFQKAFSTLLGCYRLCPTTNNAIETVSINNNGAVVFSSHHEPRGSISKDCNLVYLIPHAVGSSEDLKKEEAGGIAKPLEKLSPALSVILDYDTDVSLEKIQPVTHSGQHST

[9] = molecular target: T2, 5-hydroxytryptamine receptor 2B; assay: Compound was evaluated for antagonism against serotonin (5-hydroxytryptamine 2B) receptor; assay type: functional; conditions: read-out: pA2 (converted); summary of the method: as §1
[10] = molecular target: T3, 5-hydroxytryptamine receptor 2C (Homo sapiens); conditions: Bos taurus; 10e-6 M; remark: listed apart in the source
Mus musculus [11] = assay: Effective dose administered in apomorphine induced climbing test in mice (in vivo); assay type: functional

| Log Ki [1] | Ki [2] [nM] | Kb [3] [nM] | Structure (SMILES) | other results |
| --- | --- | --- | --- | --- |
| -8.2 |  |  | O=C(CCCN1CCC(O)(c2ccc(Cl)cc2)CC1)c1ccc(F)cc1 [HALOPERIDOL] |  |
|  | 1260 | 589 | O=C(CCCCN1CCN(CC2CC(=O)c3ccoc3C2)CC1)c1ccc(F)cc1 (stereo not given) | Inhibition [4]: 44.3% |
| -7.04 |  |  | O=C1CC(CN2CCC(C(=O)c3ccc(F)cc3)CC2)Cc2occc21 (stereo not given) | ED50 (Mus musculus [5]): 1.21 mg/kg; ED50 (Mus musculus [6]): 0.95 mg/kg; Ki [7]: 51.3 nM; ED50 (Mus musculus [8]): 3.44 mg/kg; Ki (D(1A) dopamine receptor): 195 nM; Kb [9]: 195 nM |
|  | 955 | 437 | O=C(CCCN1CCN(CC2CC(=O)c3ccoc3C2)CC1)c1ccc(F)cc1 (stereo not given) | Inhibition [10]: 3.7% |
|  | 8320 | 3470 | O=C1CC(CN2CCN(c3ccccn3)CC2)Cc2occc21 (stereo not given) |  |
|  | 2290 | 646 | COc1ccccc1N1CCN(CC2CC(=O)c3ccoc3C2)CC1 (stereo not given) |  |
| -7.68 | 10.7 | 245 | O=C1CC(CN2CCC(c3noc4cc(F)ccc34)CC2)Cc2occc21 (stereo not given) | ED50 (Mus musculus [5]): 0.48 mg/kg; ED50 (Mus musculus [8]): 3.84 mg/kg; Ki (D(1A) dopamine receptor): 28.8 nM; ED50 (Mus musculus [11]): 0.34 mg/kg |
|  |  | > 100000 | O=C1CC(CN2CCN(c3ccccc3)CC2)Cc2occc21 (stereo not given) | Ki [7]: 21.9 nM |

| Structure (SMILES) | Log Ki [1] | Ki [2] [nM] | Kb [3] [nM] | other results |
| --- | --- | --- | --- | --- |
| O=C1CC(CN2CCN(c3ncccn3)CC2)Cc2occc21 (stereo not given) |  | > 100000 | 1820 |  |
| CN1CCN(C2=Nc3cc(Cl)ccc3Nc3ccccc32)CC1 [CLOZAPINE] | -7.42 |  |  |  |
